Bioassay records (PubChem BioAssay)
FLuc act counter: affects firefly luciferase, flagging false hits in luciferase stimulation screens; ATPlite luciferase biochemical, luminescence, 10 min; 0 = ATP-free wells, 1 = DMSO control; 200,000 tested, under 10 active; activation factor at 10 µM; P08659;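 active means luciferase activation factor, scaled between plate controls, of at least 2 with compound at 10 µM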
Target sequence (P08659 whole entry, looked up): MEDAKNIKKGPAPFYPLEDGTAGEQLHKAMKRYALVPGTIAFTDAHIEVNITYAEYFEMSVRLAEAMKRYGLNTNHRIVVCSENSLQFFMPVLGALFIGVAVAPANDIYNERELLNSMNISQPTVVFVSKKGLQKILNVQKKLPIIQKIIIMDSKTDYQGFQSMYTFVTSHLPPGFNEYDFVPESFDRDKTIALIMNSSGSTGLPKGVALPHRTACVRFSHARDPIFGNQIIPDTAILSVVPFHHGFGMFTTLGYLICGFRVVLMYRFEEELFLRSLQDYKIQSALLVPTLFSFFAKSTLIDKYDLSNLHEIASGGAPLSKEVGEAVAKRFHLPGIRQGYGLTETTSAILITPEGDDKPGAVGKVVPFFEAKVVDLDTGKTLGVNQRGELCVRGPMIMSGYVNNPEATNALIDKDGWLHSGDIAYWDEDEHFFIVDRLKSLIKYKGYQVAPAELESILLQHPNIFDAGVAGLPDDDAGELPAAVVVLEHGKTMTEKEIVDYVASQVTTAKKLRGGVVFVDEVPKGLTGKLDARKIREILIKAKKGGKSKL
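System: cell-free luciferase reagent; medium: PBS as buffer for the ATP substrate; doses: test compounds dosed from 2 mM stocks in 100% DMSO; incubation: 10 min, room temperature; measured by: luminescence from luciferase reaction; read-out: luciferase activation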
MIN6 prolif: induces beta-cell replication in MIN6 cells | MIN6 cells proliferation, ATPlite luminescence, 48 h; cells starved in 0.2% serum; 100% = growth in 10% serum | proliferation, % at 10 µM | hit rate 0.29% among 330,000 | AID 2380;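 active means compounds whose signal lies at least 3.5 SD above the mean of all wells on their plate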;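 further: 0% = DMSO-treated cells in low-serum medium and 100% = 10% serum control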
hiPSC survival: enhancers of human iPSC single-cell survival; hiPSC single-cell survival, ATPlite luminescence; 100% = ROCK inhibitor wells, 0% = DMSO; survival enhancement, % at 20 µM; hit rate 0.044% among 360,000; AID 602274; in the data active means survival enhancement above about 18%;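 further: cells exposed to compounds for 16 hours before the ATP read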
FLuc inh counter: Photinus pyralis luciferase inhibition counter-screen. P08659. ATPLite firefly luciferase biochemical luminescence, 10 min. inhibition, % at 10 µM. hit rate 1.5% among 200,000;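 active means inhibition above about 50% when tested at 10 µM, limit read from the data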
PPC-1+TRAIL kill: PPC-1 cancer cell killing with TRAIL present; PPC-1 cells + TRAIL, ATPLite viability luminescence; cell killing (% activity), % at 4 µM or 5 µM; hit rate 0.41% among 220,000;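 active means cell killing above 50% in the first pass at 4 µM, then a duplicate retest at 5 µM averaging 50% or more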;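 further: plate controls were cells with TRAIL plus DMSO for no effect and medium-only wells lacking cells for full effect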
C8 TRAIL sens: caspase-8 TRAIL sensitization | NB7+C8 cells + TRAIL, ATPlite viability luminescence | inhibition (viability loss, TRAIL sensitization), % at 10 µM | hit rate 1% among 360,000 | AID 624354;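 active means compounds causing at least 50% loss of cell viability in the single-dose screen, relative to plate controls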
PPC1 cytotox: PPC-1 cell cytotoxicity; shares compounds with PPC-1+TRAIL kill; PPC-1 viability, ATPlite luminescence, overnight; cytotoxicity, % at 5 µM; hit rate 50% among 1,200; AID 1447;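 active means reconfirmed compounds whose average cytotoxicity reaches 50% or more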;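 further: 0% = DMSO-treated cells and 100% = wells holding medium but no cells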
* = called active by the depositor; nt = no result given. In the library only some 1.8% were active in any assay of this set; here they are far more common.

SMILES	FLuc act counter	MIN6 prolif	hiPSC survival	FLuc inh counter	PPC-1+TRAIL kill	C8 TRAIL sens	PPC1 cytotox
Nc1c(-c2ccccc2)cnc2cc(-c3ccccc3)nn12	0.1	nt	-3	86*	53*	65*	60*
COC(=O)c1nc2ccc(N3CCOCC3)cc2c(C)c1C(=O)OC	0.1	-4	-1	87*	46	63*	49
Cc1ccc(C(=O)n2c(N)nc3ccccc32)cc1	0	-6	-5	97*	92*	95*	93*
C[C@H](c1ccccc1)N1C[C@H](COCc2ccccc2)Oc2cc(N3CC[C@H](N(C)C)C3)ccc2S1(=O)=O	nt	nt	-1	nt	nt	13	nt
CCCc1ccc(C(O)c2ncc(-c3ccc(C)cc3)[nH]2)cc1 (centres undefined)	nt	nt	1	nt	nt	-10	nt
O=C(CCc1ccccc1)NCC1(c2ccccc2)CCCC1	nt	-1	1	nt	nt	-1	nt
COc1ccc(N/N=C(/N=Nc2nc(C)cc(=O)[nH]2)c2ccccc2)cc1	0.3	-6	-4	73*	61*	53*	58*
Cc1ccccc1NC(=O)Cc1cn(C)c2ccccc12	1	1	0	0	4	6	-9
Cc1cc2nc(-c3ccc(SCC(=O)N4CCN(C(=O)c5ccco5)CC4)nc3)[nH]c2cc1C	0.2	-5	-4	81*	65*	74*	63*
CCN1/C(=C/c2ccc3cc(C)cc(C)c3[n+]2CC)Sc2cc(C)ccc21	1	nt	-5	2	22	32	34
Cc1cccc(NC(=O)c2cnc3ccccn3c2=O)c1	0.2	-5	-4	84*	60*	70*	59*
CCOC(=O)c1[nH]c2ccc(F)cc2c1NC(=O)C1=COCCO1	1	-2	4	1	-1	-4	-7
CCC1CCc2c(sc(NC(=O)CSc3nc(-c4ccco4)cc(C(F)(F)F)n3)c2C#N)C1 (centres undefined)	1	-4	1	-5	1	-1	6
CCC(C)(C)C1CCc2[nH]nc(C(=O)NCCNC(=O)OC(C)(C)C)c2C1 (centres undefined)	nt	-9	3	nt	nt	8	nt
COc1ccc2c(C)nc(Nc3nc(-c4ccccc4)cc(=O)[nH]3)nc2c1	nt	-3	0	nt	42	41	44
O=C(Nc1nc2ccccc2[nH]1)c1ccccc1F	0	-6	-3	96*	77*	90*	79*
COCCCn1c(C(=O)Nc2ccc3c(c2)OCO3)cc2c(=O)n3cccc(C)c3nc21	nt	nt	-1	nt	nt	54*	nt
N#Cc1cc2cc3c(cc2nc1SCC(=O)N1CCCC1)OCCO3	nt	-2	-1	nt	nt	-12	nt
CCOC(=O)c1cnc2cc(-c3ccc(Cl)cc3)nn2c1N	1	1	1	3	17	5	nt
COc1cccc2sc(Nc3nc(-c4ccccn4)cs3)nc12	0.9	-6	-3	6	26	28	30
Cc1nnc(NC(=O)c2sc3ccccc3c2Cl)s1	0	-7	-3	97*	81*	87*	81*
Cc1cc(C(=O)CN2C(=O)C3CC=CCC3C2=O)c(C)n1-c1ccccc1 (centres undefined)	0.3	-6	-4	74*	49	63*	53*
Cc1ccc(OCC(=O)N2CCCc3ccccc32)cc1	1	-1	9	4	19	-2	nt
O=S(=O)(NCCCCCNS(=O)(=O)c1ccc(F)cc1)c1ccc(F)cc1	1.1	-1	-1	-6	-6	3	-8
Cc1ccc2nc(NC(=O)c3cccs3)sc2c1	0.3	-4	-5	73*	52*	61*	54*
SMILES	FLuc act counter	MIN6 prolif	hiPSC survival	FLuc inh counter	PPC-1+TRAIL kill	C8 TRAIL sens	PPC1 cytotox
CC(=O)Cc1cc(O)c2ccccc2c1OC(=O)c1ccccc1	1	-6	-1	-5	12	3	11
COc1ccc(CSc2nc3ccccc3[nH]2)cc1	0.2	-2	-5	82*	58*	69*	55*
O=C(Nc1ccc2c(c1)OCCO2)c1ccc2ccccc2n1	0.4	-4	-1	62*	43	33	42
CCOc1ncccc1C(=O)Nc1ccccc1N1CCOCC1	nt	-3	-2	nt	nt	-7	nt
O=C(COc1ccccc1)Nc1ccc(Cl)cn1	0.9	0	-1	12	-6	1	nt
O=C(O)c1ccc(N/N=C/c2cc3cc4c(cc3nc2Cl)OCCO4)cc1	nt	-7	0	nt	88*	93*	91*
O=C(CN1C(=O)S/C(=C/c2cccs2)C1=O)N1CCOCC1	1	2	6	-2	-1	6	nt
COc1ccc(N2CCN(C(=O)c3ccc(CNS(=O)(=O)c4cccc(OC)c4)cc3)CC2)cc1	nt	1	0	nt	nt	10	nt
CCN(CC)S(=O)(=O)c1cccc(-c2nnc(SCCOc3ccccc3)o2)c1	1	-3	-2	-4	19	8	nt
O=C(Nc1nc2ccc(F)cc2s1)c1ccccn1	0.1	-5	nt	90*	60*	nt	62*
CC(C)(C)c1nc2scc(-c3ccc(Cl)cc3)c2c(=O)o1	1.1	0	6	-6	-5	13	-2
CC1=NCC(C)c2ccccc21 (centres undefined)	nt	nt	6	nt	nt	-20	nt
COc1ccc(C(=O)Sc2nncc3ccccc23)cc1	1	4	0	-2	10	1	7
CCOc1ccccc1NC(=O)CN1C(=O)C(C)SC(C)C1=O (centres undefined)	1	4	-1	-5	-6	-5	nt
N#Cc1c(SCC(=O)N2CCCCC2)nsc1SCC(=O)N1CCCCC1	1	1	3	-5	3	6	18
Cc1cc(=O)[nH]c(N=N/C(=N/Nc2ccc(O)cc2)c2ccccc2)n1	0.7	-8	2	34	12	0	2
C/C(=N\NC(=O)c1ccccc1NC(=O)c1ccc(Cl)cc1)c1ccncc1	0	-6	-6	98*	97*	94*	97*
Cc1occc1C(=O)N/N=C/c1ccc2c(c1)OCO2	nt	-1	-1	nt	22	35	nt
C/C(=N\NC(=O)c1ccc(NS(=O)(=O)c2cccs2)cc1)c1cccs1	1.1	3	1	-7	1	0	nt
CCOc1ccc(-c2nc(C)c(C(C)=O)n2O)cc1	0.4	-4	-4	64*	31	41	39
Cc1nc(Cl)c(C(=O)NCc2ccccc2)c(C)c1Cl	1.1	-1	0	-6	24	13	nt
COc1ccc2sc(NC(=O)c3ccco3)nc2c1	0.1	-4	-4	88*	53*	68*	59*
COc1ccc(/C=C/C(=O)O/N=C(\N)c2ccccn2)cc1OC	nt	0	0	nt	nt	12	nt
Cc1ccc(C(=O)O/N=C(\N)c2ccccc2)c(Cl)c1	nt	-4	-1	nt	81*	94*	80*
COC(=O)c1cc(S(=O)(=O)NCC(C)c2ccccc2)c[nH]1 (centres undefined)	nt	nt	1	nt	nt	0	nt
